Results published in ChEMBL document CHEMBL4382210, “Identification of novel benzothiopyranone compounds against Mycobacterium tuberculosis through scaffold morphing from benzothiazinones” (Eur J Med Chem, 2018).

Columns and labels:
[1] = system: Mycobacterium tuberculosis; assay: Antimicrobial activity against Mycobacterium tuberculosis H37Rv after 7 days by MABA; type: functional; conditions: 168 h
Method in brief: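 Strain H37Rv or clinical isolates grown to late log phase in 7H9-ADC-TG, washed, resuspended in PBS, filtered (8 µm) and frozen. On day 7 Tween 80 and alamar blue added, read 16–24 h later (ex 530/em 590). MIC = lowest concentration giving ≥90% fluorescence reduction versus bacterium-only controls.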

[2] = system: Vero; assay: Cytotoxicity against African green monkey Vero cells assessed as reduction in cell viability after 48 hrs by MTT assay; type: cell-based; conditions: Chlorocebus sabaeus
Method in brief: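 Vero or HepG2 cells in RPMI1640 with 10% FBS at 37 °C, 5% CO2, seeded at 4×10^5 cells/mL. Threefold dilutions at 64–0.26 µg/mL final for 48 h. Cells then washed with HBSS, MTT added for 4 h, absorbance read at 492 nm. IC50 taken relative to untreated control.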

[3] = molecular target: Cytochrome P450 2C9 (Homo sapiens, UniProt P11712); assay: Inhibition of CYP2C9 in human liver microsomes after 20 mins by LC-MS/MS analysis; type: ADME
Method in brief: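 Compound at 0.1–50 µM incubated 20 min with human liver microsomes (0.2 mg/mL) and the CYP isoform, alongside isoform-specific probe substrates. Substrate remaining measured by LC-MS/MS at each concentration to derive IC50.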

[4] = Half life in CD-1 mouse hepatocytes assessed per million cells at 1 uM incubated up to 120 mins by LC-MS/MS analysis; type: ADME, cell-based, Hepatocyte
Method in brief: (§1)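 Pooled male CD-1 mouse or pooled human hepatocytes at 1 million cells/mL final, compound at 1 µM. Incubated at 37 °C in a CO2 incubator with shaking (~100 rpm). Samples taken at 0, 15, 30, 60, 90 and 120 min and quenched with cold ACN/MeOH containing internal standard. Parent compound remaining measured by LC-MS/MS.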

[5] = Intrinsic clearance in CD-1 mouse hepatocytes assessed per million cells at 1 uM incubated up to 120 mins by LC-MS/MS analysis; type: ADME, cell-based, Hepatocyte; conditions: read-out: CLH; method in brief: as §1
[6] = Cmax in BALB/C mouse at 25 mg/kg, po by LC/TSQ quantum access mass spectrometry; type: ADME, organism-based; design: dose 25 mg/kg, route oral; conditions: in vivo
Method in brief: (§2)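 Male Balb/c mice (22–23 g), three per route. Single dose of 25 mg/kg p.o. (2.5 mg/mL in 0.5% carboxymethyl cellulose + 0.5% Tween 80) or 10 mg/kg i.v. (2.0 mg/mL in 20% HP-β-CD with 4 mol/L HCl). Blood sampled 5, 15, 30 min, 1, 2, 4, 7, 24 h. Plasma extracted with acetonitrile plus terfenadine internal standard, then LC-MS/MS on a C18 column. F = (AUCpo×dose_iv)/(AUCiv×dose_po).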

[7] = Tmax in BALB/C mouse at 25 mg/kg, po by LC/TSQ quantum access mass spectrometry; type: ADME, organism-based; conditions: in vivo; method in brief: as §2
[8] = AUC (0 to 24 hrs) in BALB/C mouse at 25 mg/kg, po by LC/TSQ quantum access mass spectrometry; type: ADME, organism-based; design: time < 24 hr, dose 25 mg/kg, route oral; conditions: in vivo; method in brief: as §2
[9] = AUC (0 to infinity) in BALB/C mouse at 10 mg/kg, iv by LC/TSQ quantum access mass spectrometry; type: ADME, organism-based; design: dose 10 mg/kg, route intravenous, time infinity; conditions: in vivo; method in brief: as §2
[10] = MRT (0 to infinity) in BALB/C mouse at 10 mg/kg, iv by LC/TSQ quantum access mass spectrometry; type: ADME, organism-based; conditions: in vivo; method in brief: as §2
[11] = system: Mycobacterium tuberculosis; assay: Antimicrobial activity against Mycobacterium tuberculosis H37Rv infected in BALB/C mouse assessed as bacterial burden in mouse lung at 100 mg/kg, po administered via gavage treated 5 times per week for 3 weeks starting from day 10 post infection (reference value: 7.102 +/- 0.152 log10CFU); type: functional

Sequence of Cytochrome P450 2C9 (P11712 whole entry, canonical isoform): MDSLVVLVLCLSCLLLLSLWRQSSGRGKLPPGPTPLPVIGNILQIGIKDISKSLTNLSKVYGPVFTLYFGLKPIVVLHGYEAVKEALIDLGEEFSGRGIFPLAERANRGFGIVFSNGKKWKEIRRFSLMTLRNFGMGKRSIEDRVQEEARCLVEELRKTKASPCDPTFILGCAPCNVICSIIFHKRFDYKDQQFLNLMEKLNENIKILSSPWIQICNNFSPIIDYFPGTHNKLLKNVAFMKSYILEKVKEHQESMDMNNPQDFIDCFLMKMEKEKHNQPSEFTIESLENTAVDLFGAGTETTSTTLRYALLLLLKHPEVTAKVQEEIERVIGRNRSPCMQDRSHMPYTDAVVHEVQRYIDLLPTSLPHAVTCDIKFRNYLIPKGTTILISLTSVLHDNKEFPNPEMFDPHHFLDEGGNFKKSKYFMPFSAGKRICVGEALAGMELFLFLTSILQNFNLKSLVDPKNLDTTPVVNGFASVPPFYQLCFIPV

O=c1cc(N2CCN(CC3CCCCC3)CC2)sc2c([N+](=O)[O-])cc(C(F)(F)F)cc12
MIC90 [1]: < 0.016 µg/mL | IC50 [2]: > 64 µg/mL | IC50 [3]: > 50 µM | half-life at 1 µM [4]: 7.7 h | hepatocyte CLint at 1 µM [5]: 1.5 µL/min/1e6 cells | Cmax [6]: 588 ng/mL | Tmax [7]: 0.5 h | AUC(0-t) at 24 h [8]: 1580 ng·h/mL | AUC(0-inf) [9]: 5180 ng·h/mL | MRT inf [10]: 4.91 h | Activity [11]: 1.678 log10CFU
